Measured values gathered from unrelated publications.
Compare with care: the assays were run in different laboratories.
Target: Tyrosine-protein kinase TXK (TXK, Homo sapiens, UniProt P42681)
One construct used (P42681 1-527): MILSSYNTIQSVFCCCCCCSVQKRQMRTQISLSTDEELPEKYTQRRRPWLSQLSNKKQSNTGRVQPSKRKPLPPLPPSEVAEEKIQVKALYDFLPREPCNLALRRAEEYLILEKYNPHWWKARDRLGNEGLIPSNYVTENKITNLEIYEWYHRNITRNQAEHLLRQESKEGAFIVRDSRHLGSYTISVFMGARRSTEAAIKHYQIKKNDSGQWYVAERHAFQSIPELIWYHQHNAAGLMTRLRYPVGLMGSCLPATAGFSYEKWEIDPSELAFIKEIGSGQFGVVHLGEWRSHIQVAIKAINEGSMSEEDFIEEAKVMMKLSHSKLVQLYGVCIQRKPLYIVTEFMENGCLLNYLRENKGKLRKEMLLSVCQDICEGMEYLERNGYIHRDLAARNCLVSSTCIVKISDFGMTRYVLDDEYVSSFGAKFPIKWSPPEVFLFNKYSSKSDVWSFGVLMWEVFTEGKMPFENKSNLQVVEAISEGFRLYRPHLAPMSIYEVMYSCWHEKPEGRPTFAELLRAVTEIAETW

Compound	assay	conditions	measurement	result
CCOC(=O)c1cc2cc(-c3cc(C(=O)NCc4ccc(C(=O)O)cc4)nn3C)ccc2[nH]1	binding, competition with immobilised ligand	0.1 µM	remaining binding	90%
Oc1ccc(-c2nc(-c3ccncc3)c(-c3ccc(F)cc3)[nH]2)cc1	cell-free assay	0.5 µM	remaining signal	78.5%
Cc1sc(C(=O)NC2COC2)cc1-n1cc(NC(=O)Nc2c(F)cccc2Cl)cn1	enzyme activity, inhibitor	10 µM	remaining activity	76.7%
Cc1c(NC(=O)c2cc(C(N)=O)nc3cc(F)ccc23)c(C(F)(F)F)nn1Cc1ccc(C#N)cc1	binding, competition with immobilised ligand	1 µM	remaining binding	99%
Cc1cnc(NC2CCOCC2)nc1-n1cnc(C(=O)NC(CN)c2cc(F)cc(Cl)c2)c1 (stereo not shown)	enzyme activity, inhibitor, radiometric	1 µM	remaining activity	102%
Cn1nc(C(=O)NCc2ccc(C(=O)O)cc2)cc1-c1ccc2[nH]ccc2c1	binding, competition with immobilised ligand	0.1 µM	remaining binding	90%
CCCS(=O)(=O)Nc1ccc(F)c(C(=O)c2c[nH]c3ncc(-c4ccc(Cl)cc4)cc23)c1F	enzyme activity, inhibitor	1 µM	inhibition	< 10%
Cc1cc(NC(=O)c2cccc3cc(-c4cccc5[nH]nc(N)c45)ccc23)ccc1F	enzyme activity, inhibitor	0.1 µM	activity vs control	123%
COc1cc(-c2cn(C3CCc4ccccc4N(CC(F)(F)F)C3=O)nn2)ccc1-n1ccc(C)n1 (stereo not shown)	binding, competition with immobilised ligand	1 µM	remaining binding	84%
CC(C)(C)c1nc(-c2cccc(NS(=O)(=O)c3c(F)cccc3F)c2F)c(-c2ccnc(N)n2)s1	enzyme activity, inhibitor, radiometric	1 µM	remaining activity	88%
COc1cc2ncnc(Nc3ccc(Oc4ccccc4)c(C)c3C)c2cc1OC	enzyme activity, inhibitor	1 µM	inhibition	2%
CN(C(=O)c1ccccc1)c1cc(N(C)c2ccc3c(c2)CCc2ccc(C(=O)NCCN4CCOCC4)cc2C3=O)ccc1F	binding, competition with immobilised ligand	1 µM	remaining binding	79%
N#CCCc1ccc2c(c1)-c1[nH]c3ccc([N+](=O)[O-])cc3c1CC(=O)N2	cell-free assay	0.5 µM	remaining signal	67.6%
c1nc2c(Nc3ccc4c(c3)OCCO4)nc(Nc3ccc4c(c3)OCCO4)nc2[nH]1	enzyme activity, inhibitor	10 µM	activity vs control	8%
Nc1ncnc2occ(-c3ccc(NC(=O)Nc4cc(C(F)(F)F)ccc4F)cc3)c12	enzyme activity, inhibitor	20 µM	remaining activity	14%
CC/C(=N\NC(=O)NCc1cccc(O)c1)c1ccc(O)c(C)c1O	enzyme activity, inhibitor	0.1 µM	inhibition	-0.3%
Cc1ccc(C(=O)NCc2ccsc2)cc1C#Cc1cn(C(C)C)c2ncnc(N)c12	enzyme activity, inhibitor	1 µM	activity vs control	36%
O=C1Nc2ccc(Cl)cc2C1=Cc1cc(Cl)c(O)c(Cl)c1	cell-free assay	0.5 µM	remaining signal	86.6%
O=C(NS(=O)(=O)c1ccc(NCC2CCOCC2)c([N+](=O)[O-])c1)c1ccc(N2CCN(Cc3ccc(C(F)(F)F)cc3-c3ccc(Cl)cc3)CC2)cc1Oc1cnc2[nH]ccc2c1	cell-free assay, competition with immobilised ligand	1 µM	remaining binding	94%
